Test results taken from ChEMBL document CHEMBL1759852, “A comparative study of proapoptotic potential of cyano analogues of boswellic acid and 11-keto-boswellic acid” (Eur J Med Chem, 2011).
The source made the active and inactive calls. No cut-off for these calls is given here.

Assays:
[1] = system: HL-60; test: Cytotoxicity against human HL60 cells after 48 hrs by MTT assay; type: functional, cell-based; settings: HL-60, 48 h
In short: (§1)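 HL-60 (2 × 10^4/200 μl) or HeLa (1 × 10^4/200 μl) in RPMI-1640/MEM, 10% FCS, 37 °C, 5% CO2; treated 0.1–50 μM for 48 h, DMSO vehicle <0.2%. MTT added final 3 h; formazan dissolved in DMSO, OD 570 nm (reference 620 nm). IC50 as 50% viability versus untreated control; three experiments, CV <10%.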

[2] = system: HeLa; test: Cytotoxicity against human HeLa cells after 48 hrs by MTT assay; type: functional, cell-based; in short: as §1
[3] = system: HL-60; test: Induction of apoptosis in human HL60 cells assessed as late apoptotic cells at 1 uM after 6 hrs using Annexin-V-FITC/propidium iodide staining by flow cytometry (reference value: 1%); type: functional
In short: (§2)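 HL-60 cells (1 × 10^6/ml) treated 6 h at varied concentrations; camptothecin 4 μM 6 h positive control. AnnexinV-FITC and propidium iodide staining per kit; FL-1 versus FL-2 flow cytometry with quadrant statistics for apoptotic and necrotic populations; representative of three experiments.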

[4] = system: HL-60; test: Induction of apoptosis in human HL60 cells assessed as nuclear condensation and blebbing at 0.5 to 2 uM after 9 hrs Hoechst 33258 staining by fluorescence microscopy; type: functional, cell-based
In short: (§3)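 HL-60 cells (2 × 10^6/3 ml) treated 9 h, washed twice in PBS, fixed and stained with Hoechst 33258; nuclear morphology and apoptotic bodies examined by inverted fluorescence microscopy.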

[5] = system: HL-60; test: Induction of apoptosis in human HL60 cells assessed as loss of cell cytoplasmic volume at 2 uM after 9 hrs by scanning electron microscopy; type: functional, cell-based
In short: (§4)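 HL-60 seeded 2 × 10^5/ml in medium with 10% FCS, treated at 0.5 and 2 μM (DMSO stock; vehicle-only controls) for 9 h at 37 °C. Fixed 2.5% glutaraldehyde in 0.1 M phosphate pH 7.2 at 4 °C 1 h, post-fixed 1% OsO4 1 h, acetone-dehydrated, critical-point dried, gold-coated; surface ultrastructure by scanning electron microscopy.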

[6] = system: HL-60; test: Induction of apoptosis in human HL60 cells assessed as early apoptotic cells at 2 uM after 6 hrs using Annexin-V-FITC/propidium iodide staining by flow cytometry (reference value: 6%); type: functional; in short: as §2
[7] = system: HL-60; test: Induction of apoptosis in human HL60 cells assessed as cell shrinkage and apoptotic body formation at 0.5 uM after 9 hrs by scanning electron microscopy; type: functional, cell-based; in short: as §4
[8] = system: HL-60; test: Induction of apoptosis in human HL60 cells assessed as increase in scattered apoptotic bodies formation at 0.5 uM after 9 hrs using Hoechst 33258 staining by fluorescence microscopy; type: functional, cell-based; in short: as §3
[9] = system: HL-60; test: Cell cycle arrest in human HL60 cells assessed as accumulation at sub-G1 phase at 4 uM after 18 hrs by flow cytometry relative to control; type: functional
In short: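 HL-60 cells at 1 × 10^6/ml exposed 18 h; camptothecin 4 μM for 6 h as positive control. Cells pelleted 160 × g 5 min, PBS-washed, fixed in cold 70% alcohol overnight at −20 °C, RNase (400 μg/ml) digested, PI-stained; flow cytometry, hypo-diploid (<2n DNA) sub-G0/G1 fraction scored as apoptotic.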

[10] = system: HL-60; test: Induction of apoptosis in human HL60 cells assessed as apoptotic cells at 2 uM after 9 hrs by scanning electron microscopy; type: functional, cell-based; in short: as §4
[11] = system: HL-60; test: Induction of apoptosis in human HL60 cells assessed as early apoptotic cells at 1 uM after 6 hrs using Annexin-V-FITC/propidium iodide staining by flow cytometry (reference value: 6%); type: functional; in short: as §2
[12] = system: HL-60; test: Induction of apoptosis in human HL60 cells assessed as early apoptotic cells at 0.3 uM after 6 hrs using Annexin-V-FITC/propidium iodide staining by flow cytometry (reference value: 6%); type: functional; in short: as §2
[13] = system: HL-60; test: Induction of apoptosis in human HL60 cells assessed as early apoptotic cells at 4 uM after 6 hrs using Annexin-V-FITC/propidium iodide staining by flow cytometry (reference value: 6%); type: functional; in short: as §2
[14] = system: HL-60; test: Induction of apoptosis in human HL60 cells assessed as late apoptotic cells at 4 uM after 6 hrs using Annexin-V-FITC/propidium iodide staining by flow cytometry (reference value: 1%); type: functional; in short: as §2
[15] = system: HL-60; test: Induction of apoptosis in human HL60 cells assessed as smoothening of cell surface and blebbing of plasma membrane at 0.5 uM after 9 hrs by scanning electron microscopy; type: functional, cell-based; in short: as §4
[16] = system: HL-60; test: Induction of apoptosis in human HL60 cells assessed as late apoptotic cells at 2 uM after 6 hrs using Annexin-V-FITC/propidium iodide staining by flow cytometry (reference value: 1%); type: functional; in short: as §2
[17] = system: HL-60; test: Induction of apoptosis in human HL60 cells assessed as late apoptotic cells at 0.3 uM after 6 hrs using Annexin-V-FITC/propidium iodide staining by flow cytometry (reference value: 1%); type: functional; in short: as §2
[18] = system: HL-60; test: Induction of apoptosis in human HL60 cells assessed as induction of morphological changes after 9 hrs by scanning electron microscopy; type: functional, cell-based; in short: as §4
[19] = system: HL-60; test: Induction of apoptosis in human HL60 cells assessed as DNA ladder formation at 1 uM after 9 hrs by agarose gel electrophoresis; type: functional, cell-based
In short: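 HL-60 cells (2 × 10^6) treated 9 h; untreated negative control, camptothecin 4 μM positive control. Cells washed in PBS with 10 mM EDTA, lysed, genomic DNA extracted, precipitated, washed in 80% alcohol, dissolved in TE; run on 1.6% agarose at 50 V, ethidium bromide stained for laddering.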

Row | Compound | IC50 [1] | IC50 [2] | other results
1 | CCCCOC(=O)[C@]1(C)[C@@H]2CC[C@]3(C)[C@H](CC=C4[C@@H]5[C@@H](C)[C@H](C)CC[C@]5(C)CC[C@]43C)[C@@]2(C)CC[C@H]1OC(C)=O | 28 µM | > 50 µM | –
2 | C[C@H]1[C@H](C)CC[C@]2(C)CC[C@]3(C)C(=CC(=O)[C@@H]4[C@@]5(C)CC(C(N)=O)[C@H](O)[C@](C)(N=C=O)[C@@H]5CC[C@]43C)[C@H]12 (stereo not given in full) | 24 µM | 45 µM | –
3 | C[C@H]1[C@H](C)CC[C@]2(C)CC[C@]3(C)C(=CC[C@@H]4[C@@]5(C)CC[C@@H](O)[C@](C)(C(=O)O)[C@@H]5CC[C@]43C)[C@H]12 [BOSWELLIC ACID] | 24 µM | 35 µM | –
4 | C[C@H]1[C@H](C)CC[C@]2(C)CC[C@]3(C)C(=CC[C@@H]4[C@@]5(C)CC(C(N)=O)[C@H](O)[C@](C)(N)[C@@H]5CC[C@]43C)[C@H]12 (stereo not given in full) | 37 µM | > 50 µM | –
5 | CCCCOC(=O)[C@]1(C)[C@@H]2CC[C@]3(C)[C@H](C(=O)C=C4[C@@H]5[C@@H](C)[C@H](C)CC[C@]5(C)CC[C@]43C)[C@@]2(C)CC[C@H]1OC(C)=O | 30 µM | 40 µM | –
6 | CCCCOC(=O)[C@@]1(C)C(=O)C(C#N)C[C@]2(C)[C@H]3CC=C4[C@@H]5[C@@H](C)[C@H](C)CC[C@]5(C)CC[C@@]4(C)[C@]3(C)CC[C@@H]12 (stereo not given in full) | 14 µM | 35 µM | –
7 | CCCCOC(=O)[C@@]1(C)C(=O)CC[C@]2(C)[C@H]3CC=C4[C@@H]5[C@@H](C)[C@H](C)CC[C@]5(C)CC[C@@]4(C)[C@]3(C)CC[C@@H]12 | > 50 µM | > 50 µM | –
8 | CCCCOC(=O)[C@@]1(C)c2oncc2C[C@@]2(C)[C@H]1CC[C@]1(C)[C@@H]2C(=O)C=C2[C@@H]3[C@@H](C)[C@H](C)CC[C@]3(C)CC[C@]21C | 33 µM | > 50 µM | –
9 | CCCCOC(=O)[C@@]1(C)C(=O)C(C#N)=C[C@]2(C)[C@H]3CC=C4[C@@H]5[C@@H](C)[C@H](C)CC[C@]5(C)CC[C@@]4(C)[C@]3(C)CC[C@@H]12 | 0.42 µM | 7.9 µM | Activity [3]: 1%; Activity [4]: Active; Activity [5]: Active; Activity [6]: 11%; Activity [7]: Active; Activity [8]: Active; Activity [9]: 76%; Activity [10]: Active; Activity [11]: 10%; Activity [12]: 9%; Activity [13]: 12%; Activity [14]: 1%; Activity [15]: Active; Activity [16]: 2%; Activity [17]: 2%
10 | C[C@H]1[C@H](C)CC[C@]2(C)CC[C@]3(C)C(=CC[C@@H]4[C@@]5(C)CC(C(N)=O)[C@H](O)[C@](C)(N=C=O)[C@@H]5CC[C@]43C)[C@H]12 (stereo not given in full) | > 50 µM | > 50 µM | –
11 | CC(=O)O[C@@H]1CC[C@@]2(C)[C@@H](CC[C@]3(C)[C@@H]2C(=O)C=C2[C@@H]4[C@@H](C)[C@H](C)CC[C@]4(C)CC[C@]23C)[C@@]1(C)C(=O)O [AKBA] | 11 µM | 31 µM | –
12 | CCCCOC(=O)[C@@]1(C)[C@H](O)CC[C@@]2(C)[C@H]1CC[C@]1(C)[C@@H]2C(=O)C=C2[C@@H]3[C@@H](C)[C@H](C)CC[C@]3(C)CC[C@]21C | 34 µM | 50 µM | –
13 | CCCCOC(=O)[C@@]1(C)C(=O)CC[C@]2(C)[C@H]3C(=O)C=C4[C@@H]5[C@@H](C)[C@H](C)CC[C@]5(C)CC[C@@]4(C)[C@]3(C)CC[C@@H]12 | > 50 µM | > 50 µM | –
14 | CCCCOC(=O)[C@@]1(C)C(=O)/C(=C\O)C[C@]2(C)[C@H]3C(=O)C=C4[C@@H]5[C@@H](C)[C@H](C)CC[C@]5(C)CC[C@@]4(C)[C@]3(C)CC[C@@H]12 | 5 µM | > 50 µM | –
15 | CCCCOC(=O)[C@@]1(C)C(=O)/C(=C\O)C[C@]2(C)[C@H]3CC=C4[C@@H]5[C@@H](C)[C@H](C)CC[C@]5(C)CC[C@@]4(C)[C@]3(C)CC[C@@H]12 | 33 µM | 44 µM | –
16 | C[C@H]1[C@H](C)CC[C@]2(C)CC[C@]3(C)C(=CC[C@@H]4[C@@]5(C)CC(C(N)=O)[C@H](O)[C@](C)(C(=O)O)[C@@H]5CC[C@]43C)[C@H]12 (stereo not given in full) | > 50 µM | > 50 µM | –
17 | CCCCOC(=O)[C@@]1(C)C(=O)C(C#N)=C[C@]2(C)[C@H]3C(=O)C=C4[C@@H]5[C@@H](C)[C@H](C)CC[C@]5(C)CC[C@@]4(C)[C@]3(C)CC[C@@H]12 | 0.67 µM | 3 µM | Activity [3]: 2%; Activity [18]: Dose-dependent effect; Activity [4]: Active; Activity [6]: 24%; Activity [8]: Active; Activity [9]: 96%; Activity [19]: Active; Activity [11]: 20%; Activity [12]: 15%; Activity [13]: 26%; Activity [14]: 1%; Activity [16]: 1%; Activity [17]: 3%
18 | CCCCOC(=O)[C@@]1(C)[C@H](O)CC[C@@]2(C)[C@H]1CC[C@]1(C)[C@@H]2CC=C2[C@@H]3[C@@H](C)[C@H](C)CC[C@]3(C)CC[C@]21C | > 50 µM | > 50 µM | –
19 | C[C@H]1[C@H](C)CC[C@]2(C)CC[C@]3(C)C(=CC(=O)[C@@H]4[C@@]5(C)CC(C(N)=O)[C@H](O)[C@](C)(C(=O)O)[C@@H]5CC[C@]43C)[C@H]12 (stereo not given in full) | > 50 µM | > 50 µM | –
20 | CCCCOC(=O)[C@]1(C)[C@@H]2CC[C@]3(C)[C@H](CC=C4[C@@H]5[C@@H](C)[C@H](C)CC[C@]5(C)CC[C@]43C)[C@@]2(C)CC(C#N)[C@@H]1O (stereo not given in full) | > 50 µM | > 50 µM | –
21 | CC(=O)O[C@@H]1CC[C@@]2(C)[C@@H](CC[C@]3(C)[C@@H]2CC=C2[C@@H]4[C@@H](C)[C@H](C)CC[C@]4(C)CC[C@]23C)[C@@]1(C)C(=O)O | 10 µM | 22 µM | –
22 | CCCCOC(=O)[C@]1(C)[C@@H]2CC[C@]3(C)[C@H](C(=O)C=C4[C@@H]5[C@@H](C)[C@H](C)CC[C@]5(C)CC[C@]43C)[C@@]2(C)CC(C#N)[C@@H]1O (stereo not given in full) | 14 µM | 30 µM | –
23 | C[C@H]1[C@H](C)CC[C@]2(C)CC[C@]3(C)C(=CC(=O)[C@@H]4[C@@]5(C)CC[C@@H](O)[C@](C)(C(=O)O)[C@@H]5CC[C@]43C)[C@H]12 [11-KETO BOSWELLIC ACID] | 32 µM | 50 µM | –
24 | CCCCOC(=O)[C@@]1(C)C(=O)C(C#N)C[C@]2(C)[C@H]3C(=O)C=C4[C@@H]5[C@@H](C)[C@H](C)CC[C@]5(C)CC[C@@]4(C)[C@]3(C)CC[C@@H]12 (stereo not given in full) | 11 µM | 17 µM | –
25 | CCCCOC(=O)[C@@]1(C)c2oncc2C[C@@]2(C)[C@H]1CC[C@]1(C)[C@@H]2CC=C2[C@@H]3[C@@H](C)[C@H](C)CC[C@]3(C)CC[C@]21C | 50 µM | 50 µM | –
26 | C[C@H]1[C@H](C)CC[C@]2(C)CC[C@]3(C)C(=CC(=O)[C@@H]4[C@@]5(C)CC(C(N)=O)[C@H](O)[C@](C)(N)[C@@H]5CC[C@]43C)[C@H]12 (stereo not given in full) | > 50 µM | > 50 µM | –
